Assay outcomes from PubChem BioAssay.
MrgX1 agonist = agonists of human MrgX1 receptor | MrgX1-HEK293 cells, Fluo-4 calcium fluorescence, agonist mode; hits give high values | Q96LB2 | B-score at 10 µM | AID 588627 | 310,000 compounds, 0.44% hits;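 active means calcium response B-score plate-corrected fluorescence ratio at least 3 library SD, with starting fluorescence B-score inside 5 SD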
Target sequence (Q96LB2 whole entry, looked up): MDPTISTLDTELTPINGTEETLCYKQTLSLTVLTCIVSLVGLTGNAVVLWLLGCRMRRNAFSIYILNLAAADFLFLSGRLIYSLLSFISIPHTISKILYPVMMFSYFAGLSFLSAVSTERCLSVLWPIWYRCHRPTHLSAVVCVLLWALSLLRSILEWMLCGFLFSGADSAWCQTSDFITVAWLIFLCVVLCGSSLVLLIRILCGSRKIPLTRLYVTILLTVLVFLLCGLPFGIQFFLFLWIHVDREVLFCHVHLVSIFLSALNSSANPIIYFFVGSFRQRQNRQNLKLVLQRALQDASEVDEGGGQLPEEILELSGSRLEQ
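Material – MrgX1-expressing HEK293 cells · Input – 15,000 cells seeded per well · Dosing – compound as first of three additions · Times – overnight seeding, then 1 h dark dye loading · Measured by – kinetic Fluo-4 NW fluorescence of intracellular calcium · Read-out – B-scored fluorescence response ratio · Benchmarks – positive and negative control wells on each plate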
RGS4 block = human RGS4 inhibition. P49798. B-score at 10 µM. 310,000 compounds, 0.45% hits. HEK293 M3R/RGS4 inducible, Fluo-4 calcium flux; hits give high values; triggered by carbachol at its EC20. AID 463165;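 active means B-score, a plate-corrected calcium signal, over three deviations above library mean, with baseline fluorescence within five deviations of library mean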;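 further: RGS4 expression induced by doxycycline in cells with stable M3 receptor; B-score is computed from the integrated fluorescence ratio over baseline after carbachol; higher B-score means a larger calcium signal and so more RGS4 inhibition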
Target sequence (P49798 whole entry, looked up): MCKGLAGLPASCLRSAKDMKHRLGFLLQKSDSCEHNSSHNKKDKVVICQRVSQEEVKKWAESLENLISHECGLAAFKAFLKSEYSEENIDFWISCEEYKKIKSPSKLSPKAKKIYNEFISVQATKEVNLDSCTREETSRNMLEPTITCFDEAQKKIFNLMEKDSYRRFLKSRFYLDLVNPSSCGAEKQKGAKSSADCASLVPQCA
RGS4 pot = potentiators or activators of RGS4; HEK293 M3R/inducible RGS4, carbachol calcium flux Fluo4; hits give low values; 310,000 compounds, 0.92% hits; B-score at 10 µM;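 active means B-score of the integrated calcium signal more than 4 SD below the library mean, with starting fluorescence not abnormally high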;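 further: negative B-score means reduced calcium response which marks RGS4 activation or potentiation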
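System – HEK293 FlpIn-TREx cells, stable M3R, doxycycline-inducible RGS4 · Reagent – ECmax carbachol challenge · Times – compound preincubation 20 min at room temperature before agonist · Technique – Fluo4 fluorescence kinetic imaging of calcium · Measure – B score of integrated Fluo4 ratio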
MrgX1 allo act = allosterically activates human MrgX1 receptor signaling; MrgX1-HEK293, Fluo-4 calcium flux, FDSS; hits give high values; AID 588675; B-score at 10 µM; 310,000 compounds, 0.63% hits; Q96LB2;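 active means plate-corrected calcium response at least 3 library SD above typical, normal starting fluorescence, not activating the receptor alone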;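 further: compound read alongside a low EC10 to EC30 dose of BAM8-22 agonist; peak minus trough fluorescence over baseline measured at the second addition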
MrgX1 antagonist = blocks BAM8-22 activation of human MrgX1 receptor. MRGX1-HEK293 calcium flux, Fluo-4, BAM8-22 antagonism; hits give low values. B-score at 10 µM. 310,000 compounds, 1.3% hits. AID 588676;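 active means calcium-response B-score plate-corrected more than 3 library SD below zero, starting fluorescence within 5 deviations, no agonist response on first addition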;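 further: peak minus trough fluorescence over baseline after final BAM8-22 challenge near maximal dose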
* hit, by the source's call; i = inactive; · = no result shown. An excerpt weighted towards active compounds, which were near 3.5% of everything screened.

SMILES | MrgX1 agonist | RGS4 block | RGS4 pot | MrgX1 allo act | MrgX1 antagonist
N/C(Cc1ccc(Cl)cc1Cl)=N\OC(=O)c1cccs1 | i | i | i | i | -7.94*
COC(=O)c1cccc2nc3c(C(C)O)cccc3nc12 (stereo not given) | i | i | i | i | i
CC1=CC2=NC(=O)/C(=C\c3ccc(OC(=O)c4ccco4)cc3)C(=N)N2O1 | i | i | i | i | i
O=C(Oc1ccc2ccc(O)cc2c1)c1ccccc1Cl | i | i | i | i | i
Clc1ccc2c(NCc3ccccc3)ccnc2c1 | 31.9* | i | i | i | i
COc1ccc(S(=O)(=O)N2CCCCCC2)cc1C(=O)N1CCN(c2ccccc2O)CC1 | i | i | i | i | i
CC12CCC(C/C1=N/NC(=O)Nc1ccccc1)C2(C)C (stereo not given) | i | i | i | 12.7* | i
CCS(=O)(=O)c1nc(S(=O)(=O)c2ccc(C)cc2)c(N2CCN(C)CC2)s1 | i | i | i | i | i
CCOC(=O)c1c(Cc2cccc(Cl)c2)c[nH]c1C | i | i | i | i | i
COc1ccc([N+](=O)[O-])cc1NC1CCN(C(=O)c2cccs2)CC1 | i | i | i | i | i
Cc1cccc(-c2nnc(SCC(=O)c3ccc(O)cc3O)n2C)c1 | i | i | i | i | i
COc1cc([N+](=O)[O-])cc(/C=C2/SC(=S)N(Cc3ccccc3)C2=O)c1O | 42.8* | i | -7.58* | i | i
CCOc1ccc(C2C=C(c3ccc(C)cc3)Nc3ncnn32)cc1 (stereo not given) | 29.9* | i | i | i | i
Cn1cccc1C(=O)OCC(=O)N1CC(=O)Nc2ccccc21 | i | i | i | i | i
S=C(Nc1ccccc1)Nc1cc(Cl)ccc1Oc1ccccc1 | i | i | i | 9.12* | i
CCOC(=O)COn1c(-c2cccc(Cl)c2)nc2ccc([N+](=O)[O-])cc21 | i | i | i | i | -6.23*
CCCOc1ccc(C(=O)NNC(=S)NC(=O)CC)cc1 | 51.3* | i | i | i | i
CN(C)CCNc1oc(COc2ccc(Cl)cc2Cl)nc1C#N | i | i | i | i | -6.54*
COc1ccc(CCNC(=O)C23CN(Cc4ccccc4)CC2C(c2cccc([N+](=O)[O-])c2)=NO3)cc1 (stereo not given) | i | i | i | i | -8.34*
Cc1ccc(S(=O)(=O)CCC(=O)NCCc2ccc(Cl)cc2)cc1 | i | i | i | i | i
Cn1ccnc1SCC(=O)NC1(C#N)CCCCC1 | i | i | i | i | i
CCCOC(=O)c1ccc(Oc2cn[nH]c2-c2ccc(OC)cc2O)cc1 | i | i | -7.53* | i | i
COc1ccc(CNC(=O)COC(=O)CCc2c[nH]c3ccccc23)cc1 | i | i | i | i | i
CCOC(=O)c1c(-c2ccc(C)cc2)csc1NC(=O)C1CC=CCC1C(=O)O (stereo not given) | i | i | i | i | i
O=C(CN1CCN(Cc2ccc(F)cc2)C1=O)NC1CCCC1 | i | i | i | i | i
SMILES | MrgX1 agonist | RGS4 block | RGS4 pot | MrgX1 allo act | MrgX1 antagonist
Cc1ccc(Oc2ncccc2/C=N/OCc2ccc(Cl)cc2Cl)cc1 | i | i | i | 7.31* | i
Cc1cc(C)n(-c2nnc(C)n2/N=C/c2ccccc2O)n1 | i | i | i | i | i
CCC(=O)CCC(=O)c1ccc2ccccc2c1 | i | i | i | i | i
CC(C)c1ccc(N=C(N)N=C(N)N)cc1 | i | i | i | i | i
COc1ccc([N+](=O)[O-])cc1NC(=O)c1ccccc1N(C)S(C)(=O)=O | i | i | i | 6.98* | i
Cc1cc(CN2CCCC(N3CCc4ccccc4C3)C2)cc(C)c1O (stereo not given) | i | i | i | i | i
N#C/C(=N\Nc1ccc(S(=O)(=O)N2CCc3ccccc32)cc1)C(N)=S | i | i | i | i | i
Cc1ccccc1-c1cc(C(=O)Nc2sc(C)c(C)c2C(N)=O)c2ccccc2n1 | i | 6.25* | i | i | i
O=C(c1ccc(Cn2cc(Br)cn2)cc1)N1N=C(C(F)F)CC1(O)C(F)F (stereo not given) | i | i | -7.88* | i | i
CSc1ccc(C(=O)C2CCCN(C(=O)c3nonc3C)C2)cc1 (stereo not given) | i | i | i | i | i
CC(C)(C)OC(=O)[C@H](Cc1ccccc1)NC(=O)c1nc[nH]c1C(=O)N1CCN(C(=O)OC(C)(C)C)CC1 | i | i | i | i | i
S=C(NNc1ccnc2cc(Cl)ccc12)Nc1ccccc1Cl | i | i | i | 6.67* | i
C[C@H](NC(=O)N1CCn2c1nc1ccccc12)C(=O)NCCc1ccccc1 | i | i | i | i | i
Cc1cc(NC(=O)c2ccc3c(c2)C(=O)N(c2cccc(C)c2C)C3=O)no1 | i | i | i | i | i
O=C(C1=C(O)C(=O)N(CCN2CCOCC2)C1c1ccc([N+](=O)[O-])cc1)c1cccs1 (stereo not given) | i | i | i | i | i
O=c1ccc2cc3c4c(c2o1)CCCN4CCC3 | i | i | -7.37* | i | i
O=C1N=C(N2C=CC(=C3C=CNC=C3)C=C2)/C(=C/N=NC(=O)c2ccccc2O)S1 | i | i | i | i | i
CC1(C)Cc2c(sc(NC(=O)C(=O)N3CCCCC3)c2C(=O)O)CO1 | i | i | i | i | i
CCOc1ccc(/C=C2/C(=O)N(c3ccc(OC)cc3)C(=S)N2CC(=O)OC)cc1OCC | i | i | i | i | -6.39*
COc1ccc(/C=C2\SC(=S)N(C(C(=O)O)c3ccccc3)C2=O)c(OC)c1 (stereo not given) | i | i | i | i | -5.17*
CC(/C=C1\N=C(SCc2ccccc2)SC1=O)=C\c1ccccc1 | i | i | i | i | i
CC(SCc1ccccc1)C(=O)Nc1ccccc1-c1ccccc1 (stereo not given) | i | i | i | 11.6* | i
CC1CCN(CCOCCOc2ccc(Br)cc2Cl)CC1 | i | i | -7.19* | i | i
C/C(=C\C(=O)c1ccc(Br)cc1)Nc1cccc(Cl)c1 | i | i | -8.09* | i | i
COc1cccc(-n2nnnc2SCC(=O)Nc2ccccc2OC)c1 | i | i | i | i | i
